DSG3 Ab inh = blocks pemphigus antibody binding to human desmoglein-3; P32926; binding (percent of control), % at 10 µM; DSG3-coupled beads, scFv-anti-DSG3-GFP binding, flow cytometry; active compounds read low; 310,000 compounds, 0.48% hits;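 active = binding more than 3 SD below its plate's average and above zero; inconclusive = below that plate limit but binding exactly zero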;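 note: hits lower antibody fragment binding to DSG3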
TRPC6 act = activators of mouse TRPC6 channel. 310,000 compounds, 0.13% hits. HEK293-TRPC6 membrane potential dye fluorescence; active compounds read high. Q61143. B-score at 10 µM;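 active = B-score of the integrated fluorescence ratio above library mean plus 3 SD, and starting fluorescence ratio within library mean plus 5 SD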;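 note: higher score means more depolarization so channel activation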
TRPC4 agonist = activators of mouse TRPC4 channel. Q9QUQ5. HEK293 TRPC4beta/mu-opioid, Fluo4 calcium fluorescence; active compounds read high. B-score at 10 µM. 310,000 compounds, 0.49% hits;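 active = B-score above 5 SD of library B-scores, and initial fluorescence ratio not above library mean plus 5 SD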;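 note: positive B-score marks a calcium rise read as TRPC4 activation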
Target sequence (Q9QUQ5 whole entry, looked up): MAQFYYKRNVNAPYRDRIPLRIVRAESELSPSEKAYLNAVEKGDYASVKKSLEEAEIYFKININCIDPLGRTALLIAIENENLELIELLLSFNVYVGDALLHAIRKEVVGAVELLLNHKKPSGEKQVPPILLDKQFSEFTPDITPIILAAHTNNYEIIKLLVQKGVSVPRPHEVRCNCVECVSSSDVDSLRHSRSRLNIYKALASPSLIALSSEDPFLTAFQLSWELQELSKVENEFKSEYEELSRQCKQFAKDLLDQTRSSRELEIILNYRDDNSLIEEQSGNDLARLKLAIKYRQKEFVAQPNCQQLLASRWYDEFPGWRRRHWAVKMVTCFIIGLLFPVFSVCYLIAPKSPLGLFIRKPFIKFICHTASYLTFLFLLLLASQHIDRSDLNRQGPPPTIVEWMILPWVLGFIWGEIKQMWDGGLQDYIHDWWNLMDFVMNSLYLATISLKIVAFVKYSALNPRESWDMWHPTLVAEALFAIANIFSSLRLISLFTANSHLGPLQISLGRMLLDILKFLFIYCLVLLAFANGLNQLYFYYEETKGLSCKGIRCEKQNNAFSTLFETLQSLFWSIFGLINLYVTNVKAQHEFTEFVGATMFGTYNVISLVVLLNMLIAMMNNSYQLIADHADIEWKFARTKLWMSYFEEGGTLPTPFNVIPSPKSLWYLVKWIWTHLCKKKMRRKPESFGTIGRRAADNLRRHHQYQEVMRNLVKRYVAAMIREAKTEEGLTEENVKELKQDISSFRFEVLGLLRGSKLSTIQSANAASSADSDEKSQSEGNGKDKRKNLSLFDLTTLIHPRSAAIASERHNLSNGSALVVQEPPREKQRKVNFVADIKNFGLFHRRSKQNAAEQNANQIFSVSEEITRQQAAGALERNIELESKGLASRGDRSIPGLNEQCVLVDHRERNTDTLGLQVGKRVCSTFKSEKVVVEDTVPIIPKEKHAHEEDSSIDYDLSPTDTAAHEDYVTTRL
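System – HEK293 cells stably co-expressing mouse TRPC4beta and mu-opioid receptor · Signal – Fluo4 calcium-sensitive dye fluorescence, kinetic, 1 Hz baseline · Benchmarks – buffer (low) and maximal DAMGO (high) · Read-out – B score of integrated fluorescence ratio per well · Incubation – dye loading 45 min room temperature, 110 s kinetic read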
TRPC4 block = inhibitors of mouse TRPC4 channel. Q9QUQ5. HEK293 TRPC4beta/mu-opioid, DAMGO-evoked Fluo4 calcium flux; active compounds read low. B-score at 10 µM. 300,000 compounds, 0.39% hits. AID 2247;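 active = B-score over 3 SD under the library average, no early fluorescence shift, positive overall ratio signal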
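Material: HEK293 cells with stable TRPC4beta plus mu-opioid receptor expression / Probe or stimulus: DAMGO in two steps, submaximal then maximal / Compound: single concentration per test compound / Technique: kinetic Fluo4 fluorescence imaging of calcium influx / Read-out: per-well B score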
TRPC6 inh = mouse TRPC6 channel inhibition; HEK293-TRPC6, membrane potential dye, ACh-evoked depolarization; active compounds read low; B-score at 10 µM; 310,000 compounds, 1.1% hits;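 active = B-score under library mean minus 3 SD, initial fluorescence not abnormally high, positive integrated signal ratio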;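 note: B-score derived from integrated fluorescence ratio over the kinetic read; more negative B-score means stronger inhibition of depolarization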
TRPC4 potent = allosterically enhances the mouse TRPC4 cation channel; B-score at 10 µM; 310,000 compounds, 0.42% hits; Q9QUQ5; HEK293 TRPC4beta/mu-opioid, DAMGO EC20, Fluo-4 Ca2+ flux; active compounds read high; AID 2227;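 active = B-score of calcium response area above 5 SD of library B-scores, with initial fluorescence ratio within 5 SD of library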;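 note: B-score of integrated fluorescence ratio over time as area under calcium response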
TRPC4 sel inh 2 = mouse TRPC4 off-target activity of TRPC6 inhibitors, second screen | shares compounds with TRPC6 inh | HEK293 TRPC4/MOR, membrane potential dye fluorescence; channel activated by saturating DAMGO dose | inhibition, % at 10 µM | 920 compounds, 42% hits | AID 2776;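 active = compounds whose fluorescence signal differed from control wells by over 3 SD, either direction, in both duplicate plates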
TRPC4 spec = tests whether TRPC6 inhibitors also affect mouse TRPC4. shares compounds with TRPC6 inh. HEK293 TRPC4/mu-opioid, membrane potential fluorescence. activity change, negative = inhibition, % at 10 µM. 920 compounds, 61% hits;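 active = rise or fall in signal beyond 3 SD of buffer-only wells in both replicate plates, either sign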;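 note: integrated kinetic ratio of fluorescence range over baseline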
HEK293 MPD ctr 2-1 = second check of TRPC6 inhibitor effects in parental HEK293 cells; shares compounds with TRPC6 inh; parental HEK293 membrane potential dye fluorescence; maximal acetylcholine challenge after compound addition; signal change vs control, % at 10 µM; 920 compounds, 31% hits; AID 2779;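 active = membrane potential signal moving either way by over 3 SD of the maximum-effect control, in both duplicate plates, meaning non-specific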
HEK293 MPD ctr-1 = counter-screen for TRPC6 inhibitors: effect in parental HEK293 cells. shares compounds with TRPC6 inh. parental HEK293 membrane potential dye fluorescence. membrane potential signal change, % at 10 µM. 920 compounds, 60% hits. AID 2780;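 active = membrane potential signal shifting up or down by more than 3 SD of buffer-only wells, on both duplicate plates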
HEK293 MPD ctr-2 = checks TRPC6 modulator effects in parental HEK293 cells; shares compounds with TRPC6 inh; membrane potential dye fluorescence; membrane potential signal change, % at 10 µM; 2,400 compounds, 51% hits;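 active = membrane potential signal moves up or down beyond 5 SD from buffer-only wells, on both duplicate plates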
HEK293 MPD ctr 2-2 = second counter-screen for TRPC6 modulators: effect in parental HEK293 cells; inhibition, % at 10 µM; 2,400 compounds, 14% hits; shares compounds with TRPC6 inh; membrane potential dye fluorescence; after compound, maximal acetylcholine stimulation;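 active = membrane potential signal drops by more than 5 SD from the mean control signal, in both duplicate plates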;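 note: plate controls were acetylcholine ECmax control wells for no effect and buffer only wells for full effect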
TRPC4/MOR mod = tests whether TRPC6 modulators also affect mouse TRPC4. shares compounds with TRPC6 inh. HEK293 TRPC4/mu-opioid, membrane potential fluorescence. percent change from control (negative = decrease, positive = increase), % at 10 µM. 2,400 compounds, 69% hits. AID 488927;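 active = membrane potential signal moved up or down beyond 5 SD of buffer control wells, in both duplicate plates, actives on both sides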;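 note: plate controls were assay buffer wells for no effect and DAMGO maximal-effect wells for full effect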
TRPC4/MOR inh 2 = mouse TRPC4 off-target activity of TRPC6 modulators, second screen; HEK293 TRPC4/mu-opioid, membrane potential dye fluorescence; stimulated with maximal-effect DAMGO; shares compounds with TRPC6 inh; 2,400 compounds, 55% hits; inhibition, % at 10 µM;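 active = drop in membrane potential signal beyond 5 SD of the control wells in both duplicate plates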;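 note: TRPC4 counter screen for TRPC6 hits run under conditions tuned for TRPC6 not TRPC4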
TRPC6 block conf = mouse TRPC6 inhibitor confirmation; inhibition, % at 10 µM; 3,300 compounds, 43% hits; shares compounds with TRPC6 inh; HEK293-TRPC6, membrane potential dye, ACh-evoked depolarization;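 active = fluorescence ratio falls more than 5 SD below the full-stimulation control mean, in both duplicate runs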;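 note: integrated fluorescence ratio of peak minus minimum over baseline after agonist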
TRPC6 act confirm = mouse TRPC6 activator confirmation; AID 488961; activation, % at 10 µM; shares compounds with TRPC6 inh; 2,800 compounds, 11% hits; HEK293-TRPC6 membrane potential dye fluorescence, FDSS;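 active = ratio signal rise beyond 5 SD above unstimulated control wells' mean, seen in both duplicate runs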;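 note: plate controls were buffer EC0 wells for no effect and acetylcholine ECmax response for full effect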
Starred values were filed as active, the others as inactive; i = inactive; u = inconclusive; x = no result shown. A selection: hits, their analogues and other compounds. The true share with any hit is near 2.5%.

SMILES | DSG3 Ab inh | TRPC6 act | TRPC4 agonist | TRPC4 block | TRPC6 inh | TRPC4 potent | HEK293 MPD ctr-2 | HEK293 MPD ctr 2-2 | TRPC4/MOR mod | TRPC4/MOR inh 2 | TRPC6 block conf | TRPC6 act confirm | others
CCC(C)n1c(O)c(C=Nc2cccc(C(F)(F)F)c2)c(=O)[nH]c1=S (stereo not drawn) | 76 | i | i | i | i | i | x | x | x | x | x | x
Cc1ccsc1C(=O)C1CCCN(Cc2cn(C)nc2C)C1 (stereo not drawn) | 100 | i | i | i | i | i | x | x | x | x | x | x
Cc1nc2c(C(=O)N3CCC4(CC3)OCCO4)cnn2c(C)c1Cc1cccc(Cl)c1 | 100 | i | i | i | -5.2* | i | i | i | i | i | 45%* | x
CN1C(=O)/C(=C\c2ccc(N3CCCCC3)o2)C(=O)NC1=S | 179 | i | i | i | i | i | x | x | x | x | x | x
Cc1ccccc1-[n+]1c(-c2ccccc2)cc(-c2ccccc2)cc1-c1ccccc1 | 108 | i | i | i | -10* | i | x | x | x | x | 100%* | i | TRPC4 sel inh 2=60%*;TRPC4 spec=20%*;HEK293 MPD ctr 2-1=i;HEK293 MPD ctr-1=7.1%*
N#CC(C#N)=C(C#N)c1ccc(Nc2ccccc2)cc1 | 117 | i | i | i | -8.5* | i | x | x | x | x | i | i | TRPC4 sel inh 2=i;TRPC4 spec=-10%*;HEK293 MPD ctr 2-1=i;HEK293 MPD ctr-1=i
COc1ccc(-c2cc(-c3ccccc3)[n+](C)c(-c3ccccc3)c2)cc1 | 110 | i | i | i | -5.6* | i | i | i | i | i | i | i
CCOC(=O)C1(c2ccccc2)CCN(CCC(=O)Nc2ccc(OC)cc2)CC1 | 99 | x | x | x | x | x | x | x | x | x | x | x
COc1ccc2c(c1O)-c1c(OC)c(OC)cc3c1[C@H](C2)N(C)CC3 | 108 | x | x | x | x | x | x | x | x | x | x | x
OCCNc1c2c(nc3ccccc13)CCCC2 | 91 | i | i | i | -6.7* | i | x | x | x | x | i | i | TRPC4 sel inh 2=i;TRPC4 spec=-23%*;HEK293 MPD ctr 2-1=i;HEK293 MPD ctr-1=-362%*
CC[n+]1c(SC)ccc2cc(OC)ccc21 | x | i | i | i | -5.2* | i | -206%* | 85%* | -30%* | 54%* | 58%* | i
COc1ccccc1C1C([N+](=O)[O-])=C(N)Oc2c1c(=O)oc1ccccc21 (stereo not drawn) | 100 | i | i | i | i | i | x | x | x | x | x | x
CCOC(=O)C(O)(c1ccc(N(CC)C(=O)COc2ccccc2)cc1)C(F)(F)F (stereo not drawn) | 92 | i | i | i | -5* | i | i | i | i | i | i | i
O=C(c1cc([N+](=O)[O-])ccc1N1CCNCC1)N1CCOCC1 | 100 | i | i | i | i | i | x | x | x | x | x | x
COc1ccccc1CCNC1CCCCCC1 | 99 | i | i | i | i | i | x | x | x | x | x | x
COc1ccc(C(=O)C2CCCN(Cc3cccc(C)n3)C2)c(OC)c1 (stereo not drawn) | 98 | i | i | i | -6.4* | i | i | i | 9.5%* | i | i | x
